Source: publication PMC12491721 (Acta Pharmaceutica Sinica. B, 2025)

How the values were obtained:
PTP1B = experiment: In vitro PTP1B proteolysis; assay type: cell-based, mouse; conditions: IFN-γ-treated GL261 cells, Western blot
GL261 tumor [1] = experiment: Immune cell analysis of tumor tissues, flow cytometry; assay type: in vivo, C57BL/6 mice; conditions: for apoptosis rate of T cells within tumor tissues vs saline group: CD8+Annexin V+, +L groups
Procedure, shortened: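 Female C57BL/6 mice (6 weeks) bore left-flank tumours from 5 × 10^6 subcutaneous GL261 cells. Treatment was i.v. at 3 mg/kg VPF equivalent; +L groups received 671 nm laser, 100 mW, 15 min, 3 h post-injection. On Day 3, tumours were enzymatically dissociated, Fc-blocked 5 min and antibody-stained 45 min. Flow cytometry gated CD45+CD3+CD8+ cytotoxic T cells and CD8+Annexin V+ damaged T cells. n = 5.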

[2] = Brain accumulation in orthotopic GBM model, NIRF imaging; assay type: in vivo, BALB/c-nu mice; conditions: for time of peak accumulation in brain: orthotopic GL261, i.v., NIRF imaging
Procedure, shortened: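 Orthotopic model: 1 × 10^5 GL261 cells in saline were injected stereotactically into the brains of BALB/c-nu mice (2.0 mm lateral, 0.5 mm anterior to bregma, 3.0 mm depth, 1 μL/min). Test compound or VPF was given i.v. at an equivalent 3 mg/kg VPF content. Brain accumulation was followed by whole-body NIRF imaging, with ex vivo NIRF imaging of GBM tissue at 6 h.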

Cat D = experiment: Enzyme cleavage, HPLC; assay type: in vitro ADME; conditions: pH 5.5 MES buffer, 37 °C, 10 μg/mL enzyme
Procedure, shortened: (§1)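 The self-assembled nanoparticle was incubated at 37 °C in pH 5.5 MES buffer with 10 μg/mL of a single protease: Cat B, Cat D, Cat E, Cat L, caspase-3 or MMP-9. Cat B was also tested in the presence of its irreversible inhibitor Z-FA-FMK. Parent conjugate and cleavage products were followed by HPLC.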

GL261 cells [3] = experiment: Coculture assay, lysis of GL261 cells by T cells; assay type: cell-based, mouse; conditions: T cells treated 5 μmol/L 48 h, coculture 1 h, CCK-8, n = 3
Procedure, shortened: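 Intratumoral CD8+ T cells were isolated with CD8 microbeads from subcutaneous GL261 flank tumours in C57BL/6 mice and kept in RPMI1640 with 10% FBS at 37 °C, 5% CO2. They were stained with Far red CFSE and treated 48 h at 5 μmol/L. They were then cocultured 1 h with green CFSE-labelled GL261 cells. GL261 viability was measured by CCK-8.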

[4] = system: intratumoral CD8+ T cells; experiment: Exhaustion markers PD-1 and Tim3 in tumor-derived T cells; assay type: cell-based, mouse; conditions: for Tim3 expression (Tim3-positive cells) / PD-1 expression (PD-1-positive cells): 5 μmol/L, 48 h, n = 3, mean ± SD; for Tim3 expression (Tim3-positive cells): untreated 65.6 ± 4.84%; for PD-1 expression (PD-1-positive cells): untreated 69.6 ± 6.46%; for PD-1 and Tim3 levels: 24 h, no significant differences between the two groups
GL261 cells [5] = experiment: Intracellular ROS generation, DCFH-DA; assay type: cell-based, mouse; conditions: GL261, 5 μmol/L 24 h, n = 3
Procedure, shortened: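 GL261 cells were treated 24 h at 5 μmol/L, then loaded with DCFH-DA for 30 min before irradiation (40 mW, 500 s) or no irradiation. Intracellular DCF fluorescence was the read-out. n = 3.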

GL261 tumor [6] = experiment: Therapeutic efficacy in subcutaneous GL261 GBM model; assay type: in vivo, C57BL/6 mice; conditions: subcutaneous GL261, i.v. 3 mg/kg VPF equivalent, +L
Cat B = experiment: Target enzyme-specific cleavage, HPLC; assay type: in vitro ADME; conditions: pH 5.5 MES buffer, 37 °C, 10 μg/mL Cat B
Procedure, shortened: as §1

[7] = Hydrodynamic size by dynamic light scattering; assay type: physicochemical; conditions: DLS, aqueous condition (saline, 1 mg/mL), mean ± SD, n = 5
Procedure, shortened: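 Nanoassemblies formed spontaneously in aqueous medium without carrier. They were dispersed at 1 mg/mL in saline and sized by dynamic light scattering (hydrodynamic diameter). Morphology was checked by TEM.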

MMP-9 = experiment: Enzyme cleavage, HPLC; assay type: in vitro ADME; conditions: pH 5.5 MES buffer, 37 °C, 10 μg/mL enzyme
Procedure, shortened: as §1

[8] = Drug loading capacity calculated from molecular weights; assay type: physicochemical
Procedure, shortened: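 Loading was calculated as (PROTAC MW 1411.59 + VPF MW 702.81) divided by the MW of the whole prodrug conjugate (2595.98). The cathepsin B-cleavable RRK peptide (464.61) is excluded from the numerator.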

Cat E = experiment: Enzyme cleavage, HPLC; assay type: in vitro ADME; conditions: pH 5.5 MES buffer, 37 °C, 10 μg/mL enzyme
Procedure, shortened: as §1

intratumoral T cells = experiment: Extracellular IFN-γ release from tumor-derived T cells; assay type: cell-based, mouse; conditions: n = 3
caspase-3 = experiment: Enzyme cleavage, HPLC; assay type: in vitro ADME; conditions: pH 5.5 MES buffer, 37 °C, 10 μg/mL enzyme
Procedure, shortened: as §1

GL261 cells [9] = experiment: Cytotoxicity, CCK-8; assay type: cell-based, mouse; conditions: GL261, 24 h, n = 5
Procedure, shortened: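 GL261 cells were exposed to test compound for 24 h, then incubated 20 min in medium containing 10% CCK-8. Absorbance was read at 450 nm. For the +L arm, the zero-concentration point is cells receiving laser without compound. n = 5.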

Cat L = experiment: Enzyme cleavage, HPLC; assay type: in vitro ADME; conditions: pH 5.5 MES buffer, 37 °C, 10 μg/mL enzyme
Procedure, shortened: as §1

[10] = absence of laser irradiation (-L)

In the case of VPF–KALAPYIPRRK–ertiprotafib [PNPTP1B], the “PTP1B and related downstream proteins (pERK, pAKT) levels” value (PTP1B; 5 μmol/L, 24 h) was “fully restored to levels similar to those in IFN-γ-untreated cells”, the “apoptosis rate of T cells within tumor tissues vs saline group” value (GL261 tumor [1]) was “no significant differences” and the “increase in cytotoxic T cells in tumor tissues, (+L) relative to (-L) group” value (GL261 tumor [1]; CD45+CD3+CD8+, Day 3, n = 5) was 1.2 fold. For the same molecule, the “brain fluorescence intensity relative to VPF” value ([2]; orthotopic GL261, i.v. 3 mg/kg VPF equivalent, 6 h post-injection, NIRF, n = 3) was 2.16 fold, the “time of peak accumulation in brain” value [2] was 6 h and the “stability with Cat D” value (Cat D) was “stable”. The “GL261 cell lysis by cocultured T cells” value (GL261 cells [3]) was “significantly increased”, the “Tim3 expression (Tim3-positive cells)” value [4] was 30.2 ± 4.33% and the “PD-1 expression (PD-1-positive cells)” value [4] was 42.47 ± 6.41%. The “PD-1 and Tim3 levels” value [4] was “lower PD-1 and Tim3 levels compared to untreated cells”, the “intracellular ROS generation” value (GL261 cells [5]; [10]) was “no ROS generation was detected” and the “intracellular ROS generation” value (GL261 cells [5]; laser 40 mW 500 s (+L)) was “nearly identical”. The “time to complete regression in all mice” value (GL261 tumor [6]) was at most 8 days, the “time to complete cleavage into PROTAC and VPF–K” value (Cat B) was at most 1 h and the “average diameter (hydrodynamic size)” value [7] was 87.79 ± 1.25 nm. For the same molecule, the “stability with MMP-9” value (MMP-9) was “stable”, the “drug loading capacity, PROTAC share” value [8] was 54.4% and the “drug loading capacity, VPF share” value [8] was 34.2%. The “stability with Cat E” value (Cat E) was “stable”, the “extracellular release of IFN-γ” value (intratumoral T cells) was “higher quantity” and the “stability with caspase-3” value (caspase-3) was “stable”. The cytotoxicity (GL261 cells [9]; CCK-8, with laser irradiation (+L)) was “even more potent tumor-killing effect”, the cytotoxicity (GL261 cells [9]; CCK-8, without laser (-L)) was “significantly greater cytotoxicity than ertiprotafib” and the “stability with Cat L” value (Cat L) was “stable”.
In the case of verteporfin [VPF, reference compound], the “apoptosis rate of T cells within tumor tissues vs saline group” value (GL261 tumor [1]) was “no significant differences”, the “time of peak accumulation in brain” value [2] was 6 h and the “intracellular ROS generation” value (GL261 cells [5]; [10]) was “no ROS generation was detected”. The “intracellular ROS generation” value (GL261 cells [5]; laser 40 mW 500 s (+L)) was “nearly identical”.
In the case of `Cc1cc(-c2c3ccccc3c(Br)c3sc(C)c(C)c23)cc(C)c1O[C@H](Cc1ccccc1)C(=O)O` [ertiprotafib, reference compound], the PTP1B levels (PTP1B; pERK and pAKT decreased) was “no changes in PTP1B levels”, the “Tim3 expression (Tim3-positive cells)” value [4] was 47.53 ± 3.11% and the “PD-1 expression (PD-1-positive cells)” value [4] was 57.43 ± 5.29%. The “PD-1 and Tim3 levels” value [4] was “lower PD-1 and Tim3 levels compared to untreated cells” and the cytotoxicity (GL261 cells [9]; CCK-8, without laser (-L)) was “minimum GBM cell death”.
